The source of these data is ChEMBL document CHEMBL2384970, “Development of peptidomimetic boronates as proteasome inhibitors” (Eur J Med Chem, 2013).

In experiment [1] the target is T1, Proteasome Macropain subunit MB1 (Homo sapiens) (UniProt P28074).
T1 sequence (whole entry): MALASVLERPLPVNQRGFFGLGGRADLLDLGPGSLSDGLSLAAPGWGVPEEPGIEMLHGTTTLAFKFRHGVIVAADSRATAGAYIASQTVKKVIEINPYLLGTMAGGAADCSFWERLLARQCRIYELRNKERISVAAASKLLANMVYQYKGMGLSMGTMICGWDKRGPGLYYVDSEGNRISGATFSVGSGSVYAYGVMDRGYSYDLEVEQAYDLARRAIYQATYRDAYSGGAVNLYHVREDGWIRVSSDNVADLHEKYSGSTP
Nature of the experiment: Inhibition of human 20S proteasome chymotrypsin like activity using Suc-Leu-Leu-Val-Tyr-AMC as substrate at 20 uM measured over 10 mins by fluorescence assay relative to control. An outline of the steps:
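Screening run at a single […] inhibitor concentration against purified human erythrocyte 20S proteasome, using an equal amount of DMSO as the negative control. AMC fluorescence read at ex 380/em 460 nm continuously for 10 min.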

The species entered for experiment [2] is Homo sapiens. The experiment in a line: Selectivity ratio of Ki for human 20S proteasome post-glutamyl peptide hydrolyzing activity to Ki for human 20S proteasome chymotrypsin like activity.
Experiment [3] concerns the target Proteasome Macropain subunit (Homo sapiens) (UniProt P49721). The experiment in a line: Inhibition of human 20S proteasome trypsin like activity using Boc-Leu-Leu-Arg-Arg-AMC as substrate at 20 uM measured over 10 mins by fluorescence assay. The note with it: in the assay text read “Boc-Leu-Arg-Arg-AMC” for “Boc-Leu-Leu-Arg-Arg-AMC”. In short, it runs like this:
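Tryptic activity of human erythrocyte 20S proteasome at 0.0025 mg mL1, 30 °C, in 50 mM Tris pH 7.4, 50 mM NaCl, 0.5 mM EDTA, 0.03% SDS, 7.5% DMSO. Compound at […]. Boc-Leu-Arg-Arg-AMC at […]. Continuous 10-min fluorescence reading (ex 380/em 460 nm) against a DMSO control.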

Experiment [4] deals with T2, Proteasome Macropain subunit MB1 (Homo sapiens, UniProt P28074).
T2 sequence (P28074 whole entry): T1 sequence (whole entry)
Nature of the experiment: Inhibition of human 20S proteasome chymotrypsin like activity using Suc-Leu-Leu-Val-Tyr-AMC as substrate measured over 10 mins by fluorescence assay.

The nature of experiment [5]: Inhibition of bovine pancreatic alpha-chymotrypsin using Suc-Leu-Leu-Val-Tyr-AMC as substrate measured over 10 mins by fluorescence assay. Set-up: species or system Bos taurus. An outline of the steps: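 Bovine pancreatic alpha-chymotrypsin ([…] as printed) incubated at 20 °C with test compound in 50 mM Tris pH 8.0, 100 mM NaCl, 5 mM EDTA, 7.5% DMSO. Substrate at […] final. Product release followed over 10 min. Ki obtained from progress curves fitted to a 4-parameter IC50 equation and corrected for substrate.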

In experiment [6] the target is T3, Proteasome component C5 (Homo sapiens, UniProt P20618).
T3 sequence (P20618 whole entry): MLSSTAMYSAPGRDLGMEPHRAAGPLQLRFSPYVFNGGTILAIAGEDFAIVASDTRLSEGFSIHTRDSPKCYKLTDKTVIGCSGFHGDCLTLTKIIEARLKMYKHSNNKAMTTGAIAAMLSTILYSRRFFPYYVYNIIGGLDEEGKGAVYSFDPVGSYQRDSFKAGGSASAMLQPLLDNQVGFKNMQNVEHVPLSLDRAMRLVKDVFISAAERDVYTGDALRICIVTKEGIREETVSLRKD
Nature of the experiment: Inhibition of human 20S proteasome post-glutamyl peptide hydrolyzing activity using Z-Leu-Leu-Glu-AMC as substrate measured over 10 mins by fluorescence assay.

SMILES strings stand for the structures. The source made the active and inactive calls. No cut-off for these calls is given here.

Sequence of Proteasome Macropain subunit (Homo sapiens) (P49721 whole entry): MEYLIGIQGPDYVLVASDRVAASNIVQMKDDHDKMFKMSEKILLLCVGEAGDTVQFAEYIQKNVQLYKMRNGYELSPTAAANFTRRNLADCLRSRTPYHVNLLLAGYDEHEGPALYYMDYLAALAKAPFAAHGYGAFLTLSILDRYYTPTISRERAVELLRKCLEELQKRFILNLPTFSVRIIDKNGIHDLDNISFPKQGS

In the case of `CC(C)C[C@H](NC(=O)[C@H](Cc1ccccc1)NC(=O)c1cnccn1)B(O)O`, in experiment [1], the inhibition was more than 40%.
For the compound `CC(C)C[C@H](NC(=O)[C@H](C)n1ccc2ncccc2c1=O)B(O)O`, the Ratio Ki in experiment [2] turned out to be 10. The inhibition in experiment [1] was more than 40%. The inhibition result in experiment [3] is “inactive”. In addition, the results for the Ki in experiment [4] and in experiment [5] were 1.34 µM and 9.16 µM, respectively.
With `CC(C)C[C@H](NC(=O)Cn1ccc(N2CCN(C)CC2)cc1=O)B(O)O`, the inhibition in experiment [1] worked out at 30%. In addition, the inhibition entry in experiment [3] is “inactive”.
Regarding `CCN(CC)c1ccn(CC(=O)N[C@@H](CC(C)C)B(O)O)c(=O)c1`, the Ratio Ki in experiment [2] came out at 5.5. Also, in experiment [1], the inhibition was more than 40%. In experiment [3], the inhibition entry is “inactive”. The same compound gave a Ki in experiment [4] of 0.8 µM.
Take `CC(C)C[C@H](NC(=O)Cn1cc(Br)c2ncccc2c1=O)B(O)O`: the inhibition in experiment [1] was more than 40%. Moreover, the inhibition entry in experiment [3] is “inactive”. In experiment [4], this compound returned a Ki of 0.17 µM.
With `CC(C)C[C@H](NC(=O)Cn1ccc2c(c1=O)CCCN2C)B(O)O`, in experiment [1], the inhibition is more than 40%. Moreover, the inhibition result in experiment [3] is “inactive”. Affinity in experiment [4] was put at a Ki of 1.62 µM.
`CC(C)C[C@H](NC(=O)Cn1ccc2ncccc2c1=O)B(O)O` showed an inhibition in experiment [1] of more than 40%. Also, in experiment [3], the inhibition result is “inactive”. This compound yielded a Ki in experiment [4] of 0.44 µM.
Turning to `CC(C)C[C@H](NC(=O)Cn1ccc(Nc2ccccc2)cc1=O)B(O)O`, the Ratio Ki in experiment [2] worked out at 52. Besides, the inhibition in experiment [1] is more than 40%. Also, the inhibition entry in experiment [3] was “inactive”. In addition, the Ki is 0.098 µM in experiment [4] and 12.7 µM in experiment [5].
`C=CCN1CCN(c2ccn(CC(=O)N[C@@H](CC(C)C)B(O)O)c(=O)c2)CC1` displayed an inhibition in experiment [1] of more than 40%. Also, the inhibition constant (Ki) entry in experiment [6] was “Not Active”; in experiment [4], 5.9 µM. Besides, the inhibition entry in experiment [3] was “inactive”.
With `CC(C)C[C@H](NC(=O)Cn1ccccc1=O)B(O)O`, the Ratio Ki in experiment [2] was 5.3. The same compound returned an inhibition in experiment [1] of more than 40%. Besides, the inhibition result in experiment [3] is “inactive”. The same compound returned a Ki in experiment [4] of 0.26 µM.
`CC(C)C[C@H](NC(=O)Cn1ccc(N2CCCCC2)cc1=O)B(O)O` had an inhibition in experiment [1] of more than 40%. Further, the inhibition result in experiment [3] is “inactive”. For the same compound, the affinity in experiment [4], expressed as Ki, was 0.3 µM.
Compound `CC(C)C[C@H](NC(=O)Cn1ccc(N2CCOCC2)cc1=O)B(O)O` came in with an inhibition in experiment [1] of more than 40%. The inhibition entry in experiment [3] was “inactive”. Further, the Ki in experiment [4] amounted to 1.45 µM.
